# Experimental data published in article PMC12166265 (Clinical Pharmacology and Therapeutics, 2025).
# Where two headings read alike, the source gives them in different places.
# Tests used:
# [1] = system: ABCG2 p.Q141K variant; format: in vivo, human; conditions: rosuvastatin 10 mg
# In short: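 Open-label fixed-sequence crossover in 11 healthy non-smoking adults aged 18–64. Single oral rosuvastatin 10 mg given after an overnight fast, with fasting continued 4 h. Heparinised venous plasma was stored at −70°C and analysed by LC–MS. ABCG2 c.421C>A was genotyped blind by PCR and Sanger sequencing. Nine CC and two CA subjects were compared at T = 0 h and by noncompartmental PK, using log-transformed geometric means and unpaired t-tests.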
# [2] = format: in vivo, human; conditions: for Effect of eltrombopag administration on plasma concentrations (in words): eltrombopag 75 mg daily for 5 days
# [3] = both, human, plasma, oral, 10 mg
# [4] = human, in vivo, listed as rosuvastatin
# [5] = rosuvastatin + eltrombopag arm, geometric mean (90% CI)
# [6] = rosuvastatin alone arm, geometric mean (90% CI)
molecule,measurement,setting,value
"CC(C)c1nc(N(C)S(C)(=O)=O)nc(-c2ccc(F)cc2)c1/C=C/[C@@H](O)C[C@@H](O)CC(=O)O [Rosuvastatin, reference compound]","AUC0–4, fold higher in p.Q141K variant vs reference allele",[1],2.9 fold
same,"AUC0–INF, fold higher in p.Q141K variant vs reference allele",[1],2.6 fold
same,"Cmax, fold higher in p.Q141K variant vs reference allele",[1],2.4 fold
same,AUC(0-inf),"[2]; both, human, plasma, oral",116 ng·h/mL
same,CL/F,"[2]; both, human, plasma, oral",19.7 mL/min/kg
same,Cmax,"[2]; both, human, plasma, oral",10.9 ng/mL
same,half-life,"[2]; both, human, plasma, oral",8.8 h
same,AUC(0-inf),[2]; [3],69.1 ng·h/mL
same,CL/F,[2]; [3],32.7 mL/min/kg
same,Cmax,[2]; [3],5.4 ng/mL
same,half-life,[2]; [3],10.4 h
same,AUC(0-t),"[2]; both, human, plasma, oral, 10 mg, AUC0−4, rosuvastatin alone arm, geometric mean (90% CI)",11.8 ng·h/mL
same,AUC(0-t),"[2]; both, human, plasma, oral, AUC0−4, rosuvastatin + eltrombopag arm, geometric mean (90% CI)",25 ng·h/mL
same,"AUC0−4, geometric mean ratio (90% CI) of rosuvastatin + eltrombopag arm to rosuvastatin alone arm","[2]; human, in vivo",2.12 (1.71–2.62); P = 0.002
same,"AUC0−INF, geometric mean ratio (90% CI) of rosuvastatin + eltrombopag arm to rosuvastatin alone arm","[2]; human, in vivo",1.80 (1.49–2.17); P = 0.002
same,"CL/F/kg, geometric mean ratio (90% CI) of rosuvastatin + eltrombopag arm to rosuvastatin alone arm","[2]; human, in vivo",0.56 (0.46–0.67); P = 0.02
same,"Cmax, geometric mean ratio (90% CI) of rosuvastatin + eltrombopag arm to rosuvastatin alone arm","[2]; human, in vivo",2.01 (1.59–2.53); P = 0.002
same,"T1/2, geometric mean ratio (90% CI) of rosuvastatin + eltrombopag arm to rosuvastatin alone arm","[2]; human, in vivo",0.88 (0.78–0.99); P = 0.13
same,"V/F/kg, geometric mean ratio (90% CI) of rosuvastatin + eltrombopag arm to rosuvastatin alone arm","[2]; human, in vivo",0.49 (0.38–0.63); P = 0.004
same,"AUC0−4, geometric mean ratio (90% CI) of rosuvastatin + eltrombopag arm to rosuvastatin alone arm",[2]; [4],2.1
same,"AUC0−INF, geometric mean ratio (90% CI) of rosuvastatin + eltrombopag arm to rosuvastatin alone arm",[2]; [4],1.8
same,"Cmax, geometric mean ratio (90% CI) of rosuvastatin + eltrombopag arm to rosuvastatin alone arm",[2]; [4],twofold
same,Tmax,[2]; rosuvastatin + eltrombopag arm,4 (3.5–5) h
same,V/F/kg,[2]; [5],14.9 (11.5–17.8) L/kg
same,V/F/kg,"[2]; rosuvastatin + eltrombopag arm, geometric mean (90% CI), listed as rosuvastatin",14.9 L/kg
same,Tmax,[2]; rosuvastatin alone arm,5 (1.5–5) h
same,V/F/kg,[2]; [6],29.3 (22.8–37.7) L/kg
same,V/F/kg,"[2]; rosuvastatin alone arm, geometric mean (90% CI), listed as rosuvastatin",29.3 L/kg
Coproporphyrin-I [CP‐I],Effect of eltrombopag administration on plasma concentrations (in words),[2],no effect
same,"AUC0−24, geometric mean ratio (90% CI) of rosuvastatin + eltrombopag arm to rosuvastatin alone arm","[2]; human, in vivo",0.96 (0.88–1.04); P = 0.50
same,"C0, geometric mean ratio (90% CI) of rosuvastatin + eltrombopag arm to rosuvastatin alone arm","[2]; human, in vivo",0.90 (0.83–0.98); P = 0.05
same,"Cmax, geometric mean ratio (90% CI) of rosuvastatin + eltrombopag arm to rosuvastatin alone arm","[2]; human, in vivo",0.95 (0.88–1.03); P = 0.33
same,AUC0−24,[2]; [5],16.2 (14.2–18.4) nM*h
same,C0,[2]; [5],0.74 nM
same,Cmax,[2]; [5],0.89 nM
same,AUC0−24,[2]; [6],16.9 (15.3–18.6) nM*h
same,C0,[2]; [6],0.81 nM
same,Cmax,[2]; [6],0.93 nM
Coproporphyrin-III [CP‐III],Effect of eltrombopag administration on plasma concentrations (in words),[2],no effect
same,"AUC0−24, geometric mean ratio (90% CI) of rosuvastatin + eltrombopag arm to rosuvastatin alone arm","[2]; human, in vivo",0.93 (0.80–1.08); P = 0.44
same,"C0, geometric mean ratio (90% CI) of rosuvastatin + eltrombopag arm to rosuvastatin alone arm","[2]; human, in vivo",0.75 (0.64–0.88); P = 0.01
same,"Cmax, geometric mean ratio (90% CI) of rosuvastatin + eltrombopag arm to rosuvastatin alone arm","[2]; human, in vivo",0.83 (0.70–0.98); P = 0.08
same,AUC0−24,[2]; [5],1.70 (1.46–1.99) nM*h
same,C0,[2]; [5],0.09 nM
same,Cmax,[2]; [5],0.11 nM
same,AUC0−24,[2]; [6],1.83 (1.60–2.09) nM*h
same,C0,[2]; [6],0.12 nM
same,Cmax,[2]; [6],0.13 nM
